This note sets out measurements from ChEMBL document CHEMBL4819095, “Development of ciclesonide analogues that block SARS-CoV-2 RNA replication” (Bioorg Med Chem Lett, 2021).

The source made the active and inactive calls. The calls are words filed in the database; no cut-off is given here.

Data set [1] relates to Vero C1008. Description: Cytotoxicity against African green monkey Vero E6 cells expressing TMPRSS2 assessed as reduction in cell viability at 40 uM incubated for 18 hrs by LDH assay. The following applies: chlorocebus sabaeus, vero c1008, 18 h. It counts as cell-based. The method in brief: (§1)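 Vero E6/TMPRSS2 cells exposed for 18 h to compounds at concentrations up to 40 µM. Cytotoxicity read as lactate dehydrogenase (LDH) release. Each independent experiment run in triplicate.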

Data set [2] deals with SARS-CoV-2. Description: Antiviral activity against SARS-CoV-2 JPN/TY/WK-251 infected in African green monkey Vero E6 cells expressing TMPRSS2 assessed as reduction in viral RNA replication by measuring replication copies assessed per well at 10 uM incubated for 18 hrs by qRT-PCR analysis. It counts as functional.
In data set [3] the test system is Vero C1008. In words: Cytotoxicity against African green monkey Vero E6 cells expressing TMPRSS2 assessed as reduction in cell viability at 20 uM incubated for 18 hrs by LDH assay. It counts as cell-based. The following applies: chlorocebus sabaeus, vero c1008, 18 h. The method in brief:
as §1

Data set [4] relates to SARS-CoV-2. Description: Antiviral activity against SARS-CoV-2 JPN/TY/WK-251 infected in African Green monkey Vero E6 cells expressing TMPRSS2 assessed as reduction in viral plaques incubated for 18 hrs by plaque reduction assay. The following applies: Severe acute respiratory syndrome coronavirus 2, dose 0.625-80 µM. The data set is classed as functional, organism-based. In general terms: In a plaque reduction assay, fewer plaques than in the control indicate reduced infectivity or spread.

Data set [5] deals with Vero C1008. Description: Cytotoxicity against African green monkey Vero E6 cells expressing TMPRSS2 assessed as reduction in cell viability upto 40 uM incubated for 18 hrs by LDH assay. It counts as cell-based. The note with it: chlorocebus sabaeus, vero c1008, 18 h. The method in brief: as §1
Setting [6] is: Severe acute respiratory syndrome coronavirus 2.

Turning to `C[C@]12C=CC(=O)C=C1CC[C@@H]1[C@@H]2[C@@H](O)C[C@@]2(C)[C@H]1C[C@H]1O[C@@H](C3CCCCC3)O[C@]12C(=O)CBr`, the Activity result in the data set on Vero C1008 [1] is “Toxic”. In addition, in the data set on SARS-CoV-2 [2] (setting [6]), the result was Active.

Regarding `C[C@]12C=CC(=O)C=C1CC[C@@H]1[C@@H]2[C@@H](O)C[C@@]2(C)[C@H]1C[C@H]1O[C@@H](C3CCCCC3)O[C@]12C(=O)CI`, in the data set on Vero C1008 [1], the Activity result was “Toxic”.

Regarding `C[C@]12C=CC(=O)C=C1CC[C@@H]1[C@@H]2[C@@H](O)C[C@@]2(C)[C@H]1C[C@H]1O[C@@H](C3CCCCC3)O[C@]12C(=O)CO` [DESISOBUTYRYLCICLESONIDE], the Activity entry in the data set with Vero C1008 [3] was “Toxic”; with SARS-CoV-2 [4], “Dose-Dependent Effect”. Moreover, in the data set on SARS-CoV-2 [2] (setting [6]), the outcome was Active.

For the compound `C[C@]12C=CC(=O)C=C1CC[C@@H]1[C@@H]2[C@@H](O)C[C@@]2(C)[C@H]1C[C@H]1O[C@@H](C3CCCCC3)O[C@]12C(=O)COS(C)(=O)=O`, the Activity entry in the data set with Vero C1008 [3] is “Toxic”. Besides, in the data set on SARS-CoV-2 [2] (setting [6]), the result was Active.

For the compound `C[C@]12C=CC(=O)C=C1CC[C@@H]1[C@@H]2[C@@H](O)C[C@@]2(C)[C@H]1C[C@H]1O[C@@H](C3CCCCC3)O[C@]12C(=O)CN`, the Activity entry in the data set on Vero C1008 [3] is “Toxic”.

As to `CC(C)C(=O)NCC(=O)[C@@]12O[C@H](C3CCCCC3)O[C@@H]1C[C@H]1[C@@H]3CCC4=CC(=O)C=C[C@]4(C)[C@H]3[C@@H](O)C[C@@]12C`, in the data set with Vero C1008 [5], the Activity entry is reported as “Non-Toxic”.

Take `C[C@]12C=CC(=O)C=C1CC[C@@H]1[C@@H]2[C@@H](O)C[C@@]2(C)[C@H]1C[C@H]1O[C@@H](C3CCCCC3)O[C@]12C(=O)CCl`: the Activity result is “Non-Toxic” in the data set with Vero C1008 [5], 4.6 10^5No_unit in the data set on SARS-CoV-2 [2] and “Dose-Dependent Effect” with SARS-CoV-2 [4].

In the case of `CN(C)CC(=O)[C@@]12O[C@H](C3CCCCC3)O[C@@H]1C[C@H]1[C@@H]3CCC4=CC(=O)C=C[C@]4(C)[C@H]3[C@@H](O)C[C@@]12C`, the Activity entry in the data set with Vero C1008 [1] was “Toxic”.

With `CC(C)C(=O)OCC(=O)[C@@]12O[C@H](C3CCCCC3)O[C@@H]1C[C@H]1[C@@H]3CCC4=CC(=O)C=C[C@]4(C)[C@H]3[C@@H](O)C[C@@]12C` [CICLESONIDE], the values for the Activity result with Vero C1008 [5], in the data set with SARS-CoV-2 [2] and in the data set on SARS-CoV-2 [4] were “Non-Toxic”, 5.2 10^5No_unit and “Dose-Dependent Effect”, respectively.

Take `C[C@]12C=CC(=O)C=C1CC[C@@H]1[C@@H]2[C@@H](O)C[C@@]2(C)[C@H]1C[C@H]1O[C@@H](C3CCCCC3)O[C@]12C(=O)CN=[N+]=[N-]`: the Activity result in the data set with Vero C1008 [5] is “Non-Toxic”; in the data set on SARS-CoV-2 [2] it was 2.1 10^5No_unit; in the data set with SARS-CoV-2 [4] it was “Dose-Dependent Effect”.
